PubChem BioAssay
Calls of active or inactive are those of the source.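 The calls were made as follows, unless noted: active = Her2 level under about 52% in both replicate screens, with viability over 70% of control (limit read from the data); inconclusive = Her2 under the limit in one screen only, or viability under 70%; inactive = Her2 level above the set limit.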

What was measured:
[1] = reducers of endogenous Her2 protein level, primary screen, SKBR3 breast tumor cells, AlphaScreen, ATP viability (AID 461); settings: 18-24 h, measured here: SKBR3 viability, ATP luminescence, at 10 µM;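 as to Her2 level: lower value means less Her2 protein in the cells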;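 as to viability: percent of carrier control wells set as 100% viability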
[2] = biological target: Receptor tyrosine-protein kinase erbB-2 (Homo sapiens) (UniProt P04626); test: as above; settings: 18-24 h, at 10 µM, stronger effect = lower value
[3] = SK-BR-3 cell growth inhibitors, pilot screen, 24 h, human (AID 572;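 active = viability at or below 10% of carrier control in both of two separate runs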;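 also: compound exposure lasted between 18 and 24 h rather than exactly 24 h; 100% = carrier-treated control wells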); settings: SK-BR-3 viability, CellTiter-Glo luminescence, at 10 µM, stronger effect = lower value
[4] = HUVEC growth inhibition – cell-based, human, primary screen (AID 575;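 active = viability at or below 30% in both replicate assays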;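 also: 100% = median of untreated cell wells with 0.1% DMSO on each plate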); settings: HUVEC proliferation, CellTiter-Glo luminescence, 72 h; at 10 µM; stronger effect = lower value
Method in brief: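 Timing: 72 h treatment at 37 °C; material: HUVEC primary cells; technique: CellTiter-Glo luminescence measuring cellular ATP; controls: vehicle and MePR control wells; measure: percent of median DMSO-control luminescence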

[5] = growth inhibitors of H69AR lung tumor, primary screen, human, duplicate replicates (AID 580;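 active = viability at or under a set limit in both replicates, limit being median viability minus 3 SD, cut at about 48% in these data, passing the limit was not always enough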;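 also: 100% = mean luminescence of untreated wells and 0% = no signal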); settings: H69AR lung tumor cells viability, ATP luminescence, 72 h; at 10 µM; stronger effect = lower value
[6] = reversal of MRP1-mediated doxorubicin resistance, pilot screen, H69AR cells, doxorubicin co-treatment (AID 601;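 active = viability loss from added drug above about 55%, and viability with drug at most 40%, in both replicates, limit read from the data, passing the limit was not always enough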); settings: CellTiter-Glo, 72 h, at 10 µM; for differential viability (reversal): stronger effect = higher value
[7] = 384-well plate pilot, post-Golgi transport modulator project, inhibition of yeast transport mutant growth (AID 636; in the data active = inhibition above about 31%); settings: absorbance 615 nm, about 18 h, stronger effect = higher value
[8] = growth suppression of yeast trafficking mutant, preliminary HTS, modulators of trafficking downstream of Golgi apparatus project, 1536-format plate, OD 615 nm (AID 637; in the data active = inhibition above about 30%); settings: yeast transport mutant growth, absorbance 615 nm, 18 h; stronger effect = higher value
[9] = H69AR cells + 2 uM doxorubicin, measured here: viability with 2 uM doxorubicin, stronger effect = lower value
[10] = H69AR cells, compound alone cytotoxicity

Sequence of Receptor tyrosine-protein kinase erbB-2 (Homo sapiens) (P04626 whole entry, looked up): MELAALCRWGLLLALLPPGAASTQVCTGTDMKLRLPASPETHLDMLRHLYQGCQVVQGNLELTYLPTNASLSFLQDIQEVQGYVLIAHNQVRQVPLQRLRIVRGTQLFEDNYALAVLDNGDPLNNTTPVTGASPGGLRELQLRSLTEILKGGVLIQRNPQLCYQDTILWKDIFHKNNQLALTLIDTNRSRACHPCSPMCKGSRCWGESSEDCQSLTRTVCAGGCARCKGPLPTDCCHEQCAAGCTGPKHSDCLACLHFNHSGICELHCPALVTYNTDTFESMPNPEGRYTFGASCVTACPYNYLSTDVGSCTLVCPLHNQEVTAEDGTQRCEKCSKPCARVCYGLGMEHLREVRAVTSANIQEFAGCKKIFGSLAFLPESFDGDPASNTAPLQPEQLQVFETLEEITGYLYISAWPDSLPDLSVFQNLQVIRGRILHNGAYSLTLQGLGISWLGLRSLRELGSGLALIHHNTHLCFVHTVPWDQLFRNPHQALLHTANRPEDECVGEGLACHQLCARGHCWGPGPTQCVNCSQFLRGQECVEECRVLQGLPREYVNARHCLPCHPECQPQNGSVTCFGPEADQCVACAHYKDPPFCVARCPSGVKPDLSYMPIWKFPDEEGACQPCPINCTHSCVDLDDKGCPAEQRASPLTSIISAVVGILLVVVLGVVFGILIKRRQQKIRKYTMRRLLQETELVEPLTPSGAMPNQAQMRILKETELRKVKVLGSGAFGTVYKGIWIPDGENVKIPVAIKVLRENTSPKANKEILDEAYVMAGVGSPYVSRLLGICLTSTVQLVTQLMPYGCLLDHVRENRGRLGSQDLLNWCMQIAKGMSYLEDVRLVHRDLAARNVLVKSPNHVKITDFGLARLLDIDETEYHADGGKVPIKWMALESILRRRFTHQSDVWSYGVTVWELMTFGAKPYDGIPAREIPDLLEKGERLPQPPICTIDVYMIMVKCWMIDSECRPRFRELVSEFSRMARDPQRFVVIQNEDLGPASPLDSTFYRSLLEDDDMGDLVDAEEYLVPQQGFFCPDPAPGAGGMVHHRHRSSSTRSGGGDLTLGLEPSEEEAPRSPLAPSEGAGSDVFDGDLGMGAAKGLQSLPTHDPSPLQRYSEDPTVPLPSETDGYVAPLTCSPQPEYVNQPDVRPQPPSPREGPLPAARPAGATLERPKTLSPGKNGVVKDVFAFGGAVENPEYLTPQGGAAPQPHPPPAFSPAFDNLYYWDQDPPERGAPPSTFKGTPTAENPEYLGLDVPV

SMILES	viability [1]	Her2 level [2]	viability [3]	viability [4]	viability [5]	differential viability (reversal) ([6]; H69AR cells + 2 uM doxorubicin)	viability [6, 9]	viability [6, 10]	inhibition [7]	inhibition [8]
CC(=O)NCCOc1cccc(OCCNC(C)=O)c1	94.5%	122% (inactive)	94.5% (inactive)	103% (inactive)	86.3% (inactive)	-5.34% (inactive)	91.7%	86.3%	2.67% (inactive)	-3.17% (inactive)
CCOC(=O)C1CCN(c2c(N(C)Cc3ccco3)c(=O)c2=O)CC1	78%	105% (inactive)	78% (inactive)	93% (inactive)	104% (inactive)	15% (inactive)	88.9%	104%	0.13% (inactive)	-5.5% (inactive)
O=C(NCCC1=CCCCC1)C1CCN(S(=O)(=O)c2cccc3nsnc23)CC1	104%	92.5% (inactive)	104% (inactive)	58.5% (inactive)	96.5% (inactive)	14.2% (inactive)	82.4%	96.5%	-5.33% (inactive)	0.98% (inactive)
COc1ncnc2c1N=C1CC(C)(C)CC(N)=C1S2	92.5%	86% (inactive)	92.5% (inactive)	99% (inactive)	87.5% (inactive)	4.68% (inactive)	82.8%	87.5%	-5.07% (inactive)	-2.3% (inactive)
Cc1cc(Cl)c(S(=O)(=O)N2CCN(c3ccc(F)cc3)CC2)cc1OCC(N)=O	82.5%	100% (inactive)	82.5% (inactive)	97.1% (inactive)	80.5% (inactive)	1.14% (inactive)	79.3%	80.5%	-5.66% (inactive)	8.85% (inactive)
CCOC(=O)c1oc2ccccc2c1CSc1nnnn1-c1ccc(OC)cc1	82.5%	69% (inactive)	82.5% (inactive)	77.4% (inactive)	75% (inactive)	1.07% (inactive)	73.9%	75%	-4.8% (inactive)	0.16% (inactive)
CCOc1ccc2nc(SCC#N)c(C#N)cc2c1	93%	106% (inactive)	93% (inactive)	104% (inactive)	100% (inactive)	16.1% (inactive)	84%	100%	-3.2% (inactive)	-0.32% (inactive)
CCOC(=O)CNc1ccc2c(c1)OCO2	88%	90% (inactive)	88% (inactive)	76.6% (inactive)	98.7% (inactive)	13.2% (inactive)	85.6%	98.7%	-5% (inactive)	-2.3% (inactive)
CCOC(=O)C1=C(C)Nc2nnnn2C1c1c[nH]c2ccccc12 (stereo not given)	110%	94% (inactive)	110% (inactive)	77.3% (inactive)	104% (inactive)	7.95% (inactive)	95.8%	104%	-2.93% (inactive)	15.6% (inactive)
Cc1cc(Cl)ccc1OCCCC(=O)NO	80.5%	76% (inactive)	80.5% (inactive)	71.3% (inactive)	2.07% (active)	-20.7% (inactive)	22.7%	2.07%	2.18% (inactive)	3.83% (inactive)
Cc1nc(N2CCc3ccccc32)[nH]c(=O)c1CCC(C)C	87.5%	89% (inactive)	87.5% (inactive)	72.3% (inactive)	79.1% (inactive)	9.09% (inactive)	70%	79.1%	-2.99% (inactive)	6.17% (inactive)
COc1ccc(CN2CC(C(=O)NCCCOC(C)C)CC2=O)cc1 (stereo not given)	101%	90.5% (inactive)	101% (inactive)	107% (inactive)	99.1% (inactive)	3.83% (inactive)	95.2%	99.1%	-2.11% (inactive)	0.81% (inactive)
CC(NO)C(C)(C)NO (stereo not given)	92%	101% (inactive)	92% (inactive)	92.3% (inactive)	100% (inactive)	11.2% (inactive)	89.2%	100%	-2.67% (inactive)	12.1% (inactive)
COc1ccc(N2CCN(Cc3nc4ccccc4c(=O)[nH]3)CC2)cc1	104%	98% (inactive)	104% (inactive)	92.1% (inactive)	94.3% (inactive)	-2.54% (inactive)	96.8%	94.3%	-3.33% (inactive)	-5.57% (inactive)
CCn1c(C(=O)OC)cc2c1ccn2-c1ccc(F)cc1	91%	80.5% (inactive)	91% (inactive)	86.1% (inactive)	83% (inactive)	7.09% (inactive)	75.9%	83%	-5.13% (inactive)	-1.82% (inactive)
COCCNC(=O)c1cc2c(-c3ccccc3F)nn(C)c2s1	109%	74% (inactive)	109% (inactive)	60.9% (inactive)	93.9% (inactive)	24.6% (inactive)	69.3%	93.9%	-6.53% (inactive)	-2.42% (inactive)
